Shown are actives, neighbours in structure and some others; about 11% of the full set was active somewhere.
Diaphorase inh: diaphorase inhibitors and chemical oxidizers, primary screen, counter-screen for diaphorase-coupled primary assays, biochemical, uHTS, resorufin fluorescence; AID 1217, 2008; 190,000 tested, 0.69% active; diaphorase resazurin-to-resorufin fluorescence, NADH, 16 min; bacterial (C. kluyveri) enzyme, not human; inhibition, % at 20 µM;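 active = primary screen inhibition at 20 µM above a set limit, cut at about 50% in these data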;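 also: plate controls were DMSO with full reaction for no effect and wells lacking NADH for full effect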
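Test system: diaphorase enzyme from Clostridium kluyveri; amount: diaphorase at 0.14 U/mL in enzyme working solution; detection: fluorescence of resorufin formed from resazurin, Ex 544/Em 590 nm; times: reaction incubation of 16 min at room temperature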
G6PDH counter: L. mesenteroides G6PDH inhibitors, counter-screen for G6PDH-coupled screening assays, biochemical, Leuconostoc mesenteroides enzyme; glucose-6-phosphate dehydrogenase [Leuconostoc mesenteroides]; Purified L. mesenteroides G6PDH, diaphorase/resazurin coupled fluorescence, 45 min; inhibition, % at 5 µM; 200,000 tested, 0.12% active; AID 1020, 2008
WT yeast gro inh: growth inhibition of WT strain, primary screen, mitochondrial fusion inhibitor project, WT and mutant strains, chemical genetic; inhibition, % at 10 µM; mitochondrial fusion phenotypic screen; AID 1362, 2008; 190,000 tested, 2.1% active; in the data active = inhibition above about 58%; tested in S. cerevisiae
Lmaj promast: Leishmania major promastigote growth inhibition, primary screen. inhibition, % at 10 µM. Leishmania major promastigotes, resazurin fluorescence viability. 200,000 tested, 9% active. AID 1063, 2008;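 also: promastigotes grown with compound for 44 hours at 28 °C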
Diaph act CS: compounds boosting diaphorase resazurin reduction – biochemical, uHTS, resorufin fluorescence, counter-screen for diaphorase-coupled primary assays, primary screen; Diaphorase/resazurin coupled assay, 16 min; hits give high values; 1 = vehicle wells, 0 = NADH-free wells; activation factor at 20 µM; 190,000 tested, 0.005% active; AID 1229, 2008;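 active = diaphorase activity raised at least twofold by the compound at 20 µM; inactive = activation factor below 2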
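Measured by – red resorufin fluorescence at 544/590 nm excitation/emission · Test system – Clostridium kluyveri diaphorase, purified enzyme · Incubation – reaction time 16 min, room temperature · Buffer or medium – 50 mM HEPES pH 7.4 with 4.542 mM MgCl2, 0.005% Tween 20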
* marks the source's active call; other numbers are inactive results. Rule as the data show it, unless noted: active = inhibition above about 50%; inactive = the rest.

SMILES	Diaphorase inh	G6PDH counter	WT yeast gro inh	Lmaj promast	Diaph act CS
COc1ccc(C(C(=O)NC2CCCC2)N(C(=O)c2ccoc2C)c2ccc(C)cc2)cc1 (configuration not stated)	0	15	13	25	1
CCCCN(CC)C(=O)CSc1nc2n[nH]c(C)c2c(=N)n1-c1cccc(C)c1	66*	11	-8	31	0.3
CCCCn1c(/N=C/c2ccccc2NS(=O)(=O)c2ccc(C)cc2)nc2ccccc21	18	27	26	77*	0.8
CC1CCCCN1S(=O)(=O)c1ccc(N(C(=O)c2cnccn2)C(C(=O)NC2CCCC2)c2cccs2)cc1 (configuration not stated)	19	-13	-7	93*	0.8
Cc1ccc(-c2cc3nn(-c4ccccc4)c(N)c3c(=O)o2)cc1	10	-4	-16	21	0.9
O=C(c1ccc2ncsc2c1)N1CCN(c2ccccc2Cl)CC1	7	-6	16	38	0.9
Cn1c(SC(C(=O)Nc2ccc(F)cc2)c2ccccc2)nc2ccccc21 (configuration not stated)	12	6	56	8	0.9
Cc1cc(OCC(=O)Nc2ccncc2)cc(C)c1Br	7	-1	74*	16	0.9
Cc1cc(C(=O)CSc2nnnn2-c2ccc(O)cc2)c(C)n1C	4	0	-1	3	1
CC(C)N1C(=O)S/C(=C/c2ccc(Sc3nc4ccccc4[nH]3)o2)C1=O	21	-14	25	83*	0.8
COc1cccc(/C=N/Nc2ncnc(Cl)c2N)c1O	15	-6	55	100*	0.9
CCN(CC)c1ncnc2c1[nH]c1ccccc12	15	-4	0	60*	0.9
O=C(c1cc(N2C(=O)C3C4CCC(C4)C3C2=O)ccc1Cl)N1CCN(c2ccccc2F)CC1 (configuration not stated)	10	-8	9	75*	0.9
CN1C(c2ccc(F)cc2)=CS/C1=C(\C#N)c1nnc2n1-c1ccccc1SC2	12	10	15	79*	0.9
O=C(OC1C2CCC1C1CN(CCc3ccccc3)CC12)c1ccccc1 (configuration not stated)	4	3	1	51*	1
Cc1ccc(N2CCN(C(=O)N3CCOCC3)CC2)c(C)c1	1	-5	-9	-9	1
COc1ccc2cc3cc(C(=O)NCCN4CCc5ccccc5C4)sc3nc2c1	-12	10	58*	50*	1.1
CCOC(=O)CC(=O)CSc1ccc2nnc(-c3ccc(F)cc3)n2n1	17	0	11	5	0.8
CC1(C)CC(=NNC(=O)c2n[nH]c3c2CCC3)CC(C)(C)N1	16	6	-10	-1	0.8
N/C(=N\OC(=O)c1cc(Cl)ccc1Cl)c1ccccn1	-6	5	6	33	1.1
COc1ccc(COC(=O)Nc2cc3c(C(F)(F)F)nn(C)c3s2)cc1	22	-1	14	-7	0.8
Cc1ccc(C(=O)c2coc3ccc(O)c(CN4CCN(C)CC4)c23)cc1	6	-2	1	11	0.9
CC1CCC(C(C)C)C(OCC(O)CNC(C)c2ccccc2)C1 (configuration not stated)	4	7	67*	77*	1
CCNC(=S)N1CCN(Cc2ccc3c(c2)OCO3)CC1	14	-5	2	-6	0.9
COc1ccc(NC(=S)NCc2ccco2)c(OC)c1	14	-8	-2	5	0.9
CCOC(=O)c1nnc(-c2cccs2)nc1NC(C)C	9	2	-4	-8	0.9
O=C(CCc1nnc(-c2ccsc2)o1)N1CCCCC1CCn1ccnc1 (configuration not stated)	15	9	-3	6	0.8
c1ccc(-c2ccccc2OCCCCN2CCCCCC2)cc1	9	7	27	99*	0.9
